IMP-1 inhibitor – blocks Pseudomonas aeruginosa IMP-1 metallo-beta-lactamase; AID 1556; purified IMP-1, nitrocefin hydrolysis, epi-absorbance fluorescence; actives 0.45% (n = 290,000); inhibition, % at 5.6 µM;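 active means inhibition above the mean plus 3 SD of all compounds in the same screening run, cut at about 4.5% in these data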;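 further: 0% = IMP-1 with DMSO and 100% = DMSO wells lacking enzyme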
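System: purified IMP-1 / Input: IMP-1 dispensed at 0.2 nM / Medium: 50 mM HEPES pH 7.1, 50 µM ZnSO4, 0.05% Brij 35 / Timing: 15 min enzyme–compound preincubation, then 25 min nitrocefin reaction, 25 °C / Technique: plate fluorescence quenching by hydrolysis product, ex 480/em 530 nm / Repeats: singlicate testing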
VIM-2 inhibitor – inhibitors of Pseudomonas aeruginosa VIM-2 metallo-beta-lactamase; purified VIM-2, nitrocefin hydrolysis, epi-absorbance fluorescence; inhibition, % at 5.6 µM; actives 0.89% (n = 290,000);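 active means inhibition above the mean of all tested compounds plus 3 SD, cutoff set per screening run, cut at about 7.5% in these data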;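 further: red hydrolysis product quenches plate fluorescence so inhibitors raise well fluorescence; 0% = enzyme with DMSO and 100% = DMSO without enzyme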
PfM18AAP inh – PfM18AAP enzyme inhibition. actives 1.2% (n = 290,000). recombinant PfM18AAP, H-Glu-NHMec fluorogenic cleavage. inhibition, % at 7.35 µM;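 active means inhibition above the campaign mean inhibition over all tested compounds plus 3 SD, cut at about 28% in these data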;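 further: 0% = plate median of test compound wells and 100% = 2 mM ZnCl2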
sPLA2-III inh – Inhibits HGIII-sPLA2 liposome hydrolysis, primary screen; Q9NZ20; QFRET BODIPY PC-A2 liposome hydrolysis, fluorescence; inhibition, % at 12.2 µM; actives 0.56% (n = 370,000); AID 743126;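 active means inhibition above mean plus 3 SD of compounds lying within the high and low control bounds, cut at about 19% in these data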;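 further: 0% = median of test compound wells and 100% = no enzyme DMSO wells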
Target sequence (Q9NZ20 whole entry, looked up): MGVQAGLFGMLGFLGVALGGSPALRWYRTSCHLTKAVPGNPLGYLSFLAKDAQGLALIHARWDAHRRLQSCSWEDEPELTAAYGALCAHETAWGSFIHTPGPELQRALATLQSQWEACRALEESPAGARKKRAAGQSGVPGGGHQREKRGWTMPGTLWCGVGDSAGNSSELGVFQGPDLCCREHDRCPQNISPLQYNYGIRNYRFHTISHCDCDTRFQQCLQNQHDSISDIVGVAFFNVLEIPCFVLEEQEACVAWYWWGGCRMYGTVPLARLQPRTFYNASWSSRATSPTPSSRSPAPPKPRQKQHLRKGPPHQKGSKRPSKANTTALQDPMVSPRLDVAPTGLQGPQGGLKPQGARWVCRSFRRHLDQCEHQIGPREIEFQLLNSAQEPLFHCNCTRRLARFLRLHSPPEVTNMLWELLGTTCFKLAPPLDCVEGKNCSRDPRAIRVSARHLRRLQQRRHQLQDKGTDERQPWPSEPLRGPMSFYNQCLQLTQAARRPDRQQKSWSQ
Starred values were filed as active, the others as inactive; . = no result shown. A selection: hits, their analogues and other compounds. The true share with any hit is near 2.4%.

SMILES	IMP-1 inhibitor	VIM-2 inhibitor	PfM18AAP inh	sPLA2-III inh
Cc1ccc(C)c(/C=C/C(=O)c2ccccc(=O)c2O)c1	3	-4	25	-4
COc1ccc(OC)c(NC(=O)CSc2nnc(CNC(=O)c3cc(OC)c(OC)c(OC)c3)o2)c1	-3	-1	2	4
O=C(/C=C/c1ccccc1)c1ccccn1	-1	9.1*	4	-9
CCCc1cc(=O)oc2cc(OCC(=O)NCCCN3CCOCC3)c(Cl)cc12	-4	1	-1	7
COc1ccc(N2CCN(C(CNC(=O)C(=O)NCCCn3ccnc3)c3cccnc3)CC2)cc1 (stereo not given)	5.6*	-4	3	1
CCOC(=O)c1cc(CC)sc1NC(=O)CN1CCN(C(=O)c2ccco2)CC1	-3	-3	7	-9
COc1cccc(C(=O)NCC(=O)N2CCC3(CC2)NCCc2[nH]cnc23)c1	-1	0	-8	8
Cc1ccc(OCCN2CCC2(C)C(=O)NCc2ccc(C(F)(F)F)cc2)cc1 (stereo not given)	.	.	.	4
N#CC1=C(N)Oc2ccc3ccc(O)cc3c2C1c1ccsc1 (stereo not given)	17*	6	-3	-90
CCOC(=O)CC(=O)CSc1nc(-c2cccnc2)ccc1C#N	5.3*	0	16	-9
CN(C)c1cc(-c2ccc(Cl)c(Cl)c2)oc(=O)c1Cl	5.4*	-2	-4	0
COc1ccc(OCc2nc(N)nc(Nc3ccccc3OC)n2)cc1	5.4*	-1	-10	-2
CC1(C(=O)O)Sc2[nH]c(=O)sc2C2c3ccccc3OC(=O)C21 (stereo not given)	-1	-1	30*	3
O=C(O)C1Sc2[nH]c(=O)sc2C2c3cc(Br)ccc3OC(=O)C12 (stereo not given)	5.5*	5	13	-5
Cc1ccc(NC(=O)CSCC(=O)N2CCCc3ccccc32)cc1	.	.	.	-11
CCn1c(=O)c2cc(C(=O)NCCOC)sc2c2ccccc21	-5	8.3*	5	-1
O=C(NCCN1CCOCC1)c1cc(Sc2ccc(F)cc2F)nc2ccccc12	-1	-3	3	8
O=c1ccsn1Cc1ccccc1	-4	-3	33*	7
Cc1cc(NCCN2CCOCC2)n2nc(C)c(-c3ccc(Cl)cc3)c2n1	-5	-2	8	13
COc1ccc(C(=O)C[n+]2cccc3cc(C)ccc32)cc1	5.9*	1	13	2
Cn1c(=O)c2sccc2n2c(CCCC(=O)NC3CCN(Cc4ccccc4)CC3)nnc12	0	10*	0	3
COCCCN1C(=O)C(CC(=O)NC2CCCCC2)CC(C(=O)N(C)C)=C1C (stereo not given)	.	.	.	10
CCC1=Nc2ccccc2-c2nnc(SC)nc2O1	-2	10*	-7	9
CC(=O)c1cccc(OC(=O)Oc2cccc(C(C)=O)c2)c1	.	.	.	1
CCc1ccccc1NC(=O)CCc1c(C)nc(SC)nc1C	-4	-1	7	4
SMILES	IMP-1 inhibitor	VIM-2 inhibitor	PfM18AAP inh	sPLA2-III inh
CCOc1ccc(CNC(=O)Cn2c(=O)c3cccn3c3ccccc32)cc1	6.2*	-1	-6	8
O=C(Nc1ccc(Nc2ccncc2)cc1)c1ccc(Nc2ccnc3ccc([N+](=O)[O-])cc23)cc1	21*	36*	-6	-41
COc1ccc(O)c(/C=N/NC(=O)c2ccc(CSc3nc(C)cc(C)n3)cc2)c1	-2	-1	-1	8
O=C(CCc1c[nH]c2ccccc12)N1CCN(c2ccc(O)cc2)CC1	-4	1	31*	-18
O=C(Nc1cccc(S(=O)(=O)Nc2ccccc2F)c1)c1ccc2ccccc2n1	-2	-2	30*	-16
Cc1nc2ccccc2n1Cc1ccc(Cl)cc1	-1	-1	2	6
Cc1ccc(Nc2nc(N)nc(CSc3nc(C)cc(C)n3)n2)cc1	4.9*	1	3	-7
COc1ccc(C(=O)c2c[nH]cc2-c2ccccc2)cc1	-1	-2	3	-7
O=C(/C=C/c1ccccc1Cl)c1ccccc(=O)c1O	11*	2	8	9
Cc1snc(SCC(=O)c2ccc(F)cc2)c1C#N	-2	0	-2	-24
C[C@H](NS(=O)(=O)c1ccc(F)cc1)C(=O)OCC(=O)c1c(N)n(C)c(=O)n(C)c1=O	.	.	.	-4
COc1cc(/C=C2/C(=O)c3cccc([N+](=O)[O-])c3C2=O)c(Br)cc1O	1	1	30*	-3
CCCN(CCC)CCCNC(=O)c1cc2c(=O)[nH]c3ccccc3c2s1	-5	9.7*	4	-7
COC(=O)CCC1NC(=O)C(Cc2c[nH]c3ccccc23)NC(=O)C2CC(=O)OC(C)C(NC(=O)C(C)NC(=O)C3CCCN3C(=O)C3CCCN3C(=O)C(C)NC(C)=O)C(=O)NC(CC(C)C)C(=O)NC(CCCCNC(=O)CCC(C(=O)NC(Cc3ccc(O)cc3)C(=O)O)NC1=O)C(=O)NC(Cc1c[nH]c3ccccc13)C(=O)N1CCCC1C(=O)NC(CO)C(=O)N2 (stereo not given)	.	.	.	-5
COC(=O)C(C(=O)OC)c1ncc(C(F)(F)F)cc1Cl	-2	-1	4	7
Cc1onc(-c2ccccc2)c1C(=O)N/N=C/c1cccc(O)c1	-1	-4	-2	-7
NC(=O)c1ccccc1N/C=C/C(=O)c1ccc(Cl)cc1Cl	-3	8.0*	0	-18
Cc1cccc(C(=O)N/N=C/c2coc3ccccc3c2=O)c1	5.8*	-4	1	-8
O=C(OC12CCCN(C1)/C(=C/c1cccc(Cl)c1)C2)c1ccc(F)cc1 (stereo not given)	.	.	.	3
CCCC(C)c1nnc(NC(=O)CCS(=O)(=O)Cc2ccccc2)s1 (stereo not given)	-2	-1	29*	1
CNc1nnc(-c2cc3cc(Cl)ccc3oc2=O)s1	-5	-1	13	7
CCCCCCC(=O)Nc1nc(C)c(-c2csc(Nc3cc(Cl)ccc3C)n2)s1	19*	-3	-4	3
CCCc1cc(NCCCN2CCOCC2)n2c(nc3ccccc32)c1C#N	0	8.0*	0	0
c1ccc2c(c1)ncn2-c1ccc(-c2ccnc(-c3ccncc3)n2)cc1	-2	7	2	4
CCCCNC(=O)C1CCCN1C(=O)Nc1cc(C)cc(C)c1 (stereo not given)	.	.	.	-2
SMILES	IMP-1 inhibitor	VIM-2 inhibitor	PfM18AAP inh	sPLA2-III inh
CCOC(=O)C1CCN(S(=O)(=O)c2c(Cl)ccc3nonc23)CC1	0	-2	1	3
O=C(Cc1ccc(Cl)cc1Cl)Nc1cccc(S(=O)(=O)Nc2ccccc2F)c1	-3	-2	29*	-42
CCCCNC(=S)NNC(=O)c1ccoc1C	-3	-5	29*	11
CC1(C)Cc2c(sc3ncnc(N)c23)CO1	1	0	14	2
CCN(CC)CCCOc1nc(C)nc2c1oc1ccccc12	1	31*	-14	1
COC(=O)[C@]1(Cc2ccccc2)N[C@H](CN(C)C(=O)Nc2ccc(OC)cc2)[C@@H]2C(=O)N(Cc3ccccc3)C(=O)[C@@H]21	.	.	.	-10
COc1ccc(-c2csc(NC3CCCCC3)n2)c(OC)c1	8.0*	-2	-4	2
COc1ccc2ccccc2c1/C=N/N1C(=O)CSC1=S	22*	0	30*	1
